Results on 35 compounds are retold here after ChEMBL document CHEMBL1155871, “Synthesis and evaluation of pyrazolo[3,4-b]pyridines and its structural analogues as TNF-alpha and IL-6 inhibitors” (Bioorg Med Chem, 2008).

In brackets after ≈: the same amount, converted by molar mass.

Test [1] deals with THP-1. The experiment in a line: Cytotoxicity against human THP1 cells at 10 uM. The class given is functional. In outline:
(§1)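 PMA-differentiated THP-1 cells in RPMI 1640 with 10% FBS were pretreated 30 min at 37 °C with compound or vehicle (0.5% DMSO). They were then stimulated with LPS for 24 h at 37 °C, 5% CO2. Viability was scored with CCK-8 in the same wells as the cytokine assay.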

In test [2] the test system is THP-1. Nature of the test: Antiinflammatory activity in human THP1 cells assessed as inhibition of IL6 at 10 uM by ELISA. The format is functional. In short, it runs like this: (§2)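 THP-1 cells grown in RPMI 1640 with 10% FBS, penicillin and streptomycin, then differentiated with PMA. After plating, cells took test compound or vehicle (0.5% DMSO) for 30 min at 37 °C. LPS (E. coli 0127:B8) was then added and plates were kept 24 h at 37 °C, 5% CO2. Supernatant TNF-α and IL-6 measured by ELISA. Percent inhibition was taken against control, and IC50 by nonlinear regression.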

The subject of test [3] is THP-1. The experiment in a line: Antiinflammatory activity in human THP1 cells assessed as inhibition of LPS-induced TNFalpha at 10 uM by ELISA. The format is functional. In short, it runs like this: as §2
In the next test the test system is PBMC. Nature of the test: Antiinflammatory activity in […] PBMC assessed as inhibition of LPS-induced TNFalpha by ELISA. The format is functional, cell-based. The settings on record: Homo sapiens.
A further test has as its target Phosphodiesterase 4 (Homo sapiens, UniProt P27815+Q08499+Q07343+Q08493). Nature of the test: Inhibition of PDE4 in human U937 cells by cAMP SPA enzyme assay. The class given is cell-based. To be noted: u-937.
In test [4] the test system is THP-1. The experiment in a line: Antiinflammatory activity in human THP1 cells assessed as inhibition of LPS-induced TNFalpha at 30 uM by ELISA. The format is functional. In short, it runs like this: as §2
In general terms: In an ELISA, binding on a coated surface is turned into a signal by an enzyme label.

The subject of another test is Trypanosoma cruzi. The experiment in a line: Antichagasic activity against Trypanosoma cruzi. The class given is functional, organism-based.
Test [5] has as its target Cyclin-dependent kinase 1/cyclin B1 (Homo sapiens, UniProt P06493). The experiment in a line: Inhibition of CDK1/cyclinB. The class given is protein-complex assay.
Another test relates to Escherichia coli. The experiment in a line: Antimicrobial activity against Escherichia coli. The format is functional, organism-based.
A further test relates to Candida albicans. The experiment in a line: Antimicrobial activity against Candida albicans. The format is functional, organism-based.
A further test concerns Mus musculus. Nature of the test: Inhibition of LPS-induced TNFalpha release in mouse at 20 mg/kg, po. The format is functional.
Test [6] deals with Mitogen-activated protein kinase 14 (Homo sapiens, UniProt Q16539). The experiment in a line: Inhibition of p38alpha MAPK.
The test system of test [7] is THP-1. Nature of the test: Cytotoxicity against human THP1 cells. The class given is functional, cell-based. In short, it runs like this: as §1
Test [8] concerns THP-1. Nature of the test: Antiinflammatory activity in human THP1 cells assessed as inhibition of LPS-induced TNFalpha by ELISA. The class given is functional, cell-based. In outline: as §2
The subject of test [9] is THP-1. The experiment in a line: Antiinflammatory activity in human THP1 cells assessed as inhibition of LPS-induced IL6 by ELISA. The class given is functional, cell-based. In outline: as §2
Test [10] relates to THP-1. The experiment in a line: Antiinflammatory activity in human THP1 cells assessed as inhibition of LPS-induced IL6 at 1 uM by ELISA. The class given is functional. In outline:
as §2

Test [11] deals with THP-1. The experiment in a line: Antiinflammatory activity in human THP1 cells assessed as inhibition of LPS-induced TNFalpha at 1 uM by ELISA. The class given is functional. In outline:
as §2

The subject of test [12] is THP-1. The experiment in a line: Cytotoxicity against human THP1 cells at 1 uM. The class given is functional. In outline:
as §1

Mitogen-activated protein kinase 14, sequence (Q16539 whole entry): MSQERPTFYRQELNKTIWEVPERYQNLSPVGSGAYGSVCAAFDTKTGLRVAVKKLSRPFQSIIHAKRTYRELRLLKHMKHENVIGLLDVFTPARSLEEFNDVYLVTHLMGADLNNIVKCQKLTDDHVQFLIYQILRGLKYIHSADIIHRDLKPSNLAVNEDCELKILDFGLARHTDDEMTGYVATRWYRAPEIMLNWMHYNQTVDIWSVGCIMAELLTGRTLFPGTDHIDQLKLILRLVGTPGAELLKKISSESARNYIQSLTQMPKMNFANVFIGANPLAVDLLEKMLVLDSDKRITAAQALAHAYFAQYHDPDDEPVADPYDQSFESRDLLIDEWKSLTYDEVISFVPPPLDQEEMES
Cyclin-dependent kinase 1/cyclin B1, sequence (P06493 whole entry): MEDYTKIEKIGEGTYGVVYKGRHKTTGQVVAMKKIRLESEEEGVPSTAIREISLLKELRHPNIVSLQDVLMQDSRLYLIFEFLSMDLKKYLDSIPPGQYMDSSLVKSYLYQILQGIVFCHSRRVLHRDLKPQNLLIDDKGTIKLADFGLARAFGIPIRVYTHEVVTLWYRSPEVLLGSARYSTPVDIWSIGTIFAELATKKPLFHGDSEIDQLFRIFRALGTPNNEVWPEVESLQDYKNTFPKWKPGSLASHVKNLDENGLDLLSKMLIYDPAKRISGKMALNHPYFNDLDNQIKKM
Cyclin-dependent kinase 1/cyclin B1, sequence (P14635 whole entry, further chain): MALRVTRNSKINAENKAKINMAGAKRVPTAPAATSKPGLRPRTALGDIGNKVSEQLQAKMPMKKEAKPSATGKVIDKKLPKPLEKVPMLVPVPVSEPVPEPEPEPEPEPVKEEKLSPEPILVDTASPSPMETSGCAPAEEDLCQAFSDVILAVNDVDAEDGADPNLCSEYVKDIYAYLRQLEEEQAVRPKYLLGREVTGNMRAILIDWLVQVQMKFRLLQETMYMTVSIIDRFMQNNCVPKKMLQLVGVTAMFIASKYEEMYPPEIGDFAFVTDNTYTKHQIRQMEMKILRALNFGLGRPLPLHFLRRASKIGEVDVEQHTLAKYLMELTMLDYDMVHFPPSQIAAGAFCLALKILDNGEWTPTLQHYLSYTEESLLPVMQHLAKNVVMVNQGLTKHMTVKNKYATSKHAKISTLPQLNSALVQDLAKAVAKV

On to `O=c1[nH]c(=O)c2cc(CCCO)cnc2[nH]1`, for which the inhibition (in general, how much of the control response was suppressed) at 10 µM in the test with THP-1 [1] turned out to be 12%; in the test on THP-1 [2] it was 37%; in the test on THP-1 [3], 0%.

With `OCCCc1cnc2ncnn2c1`, the inhibition at 10 µM is 0% in the test on THP-1 [1], 43% in the test with THP-1 [2] and 4% in the test on THP-1 [3].

Consider `Cc1ccc(-c2cc3ncc(C(=O)c4cc(C)ccc4O)cn3n2)cc1`, for which the values for the inhibition at 10 µM with THP-1 [1], in the test with THP-1 [2] and with THP-1 [3] were 5%, 9% and 0%, respectively.

Regarding `CCn1ncc2cc(CCCO)cnc21`, the inhibition at 10 µM in the test on THP-1 [1] came to 8%; in the test with THP-1 [2] it was 45%; in the test on THP-1 [3], 0%.

Regarding `COc1ccc(-c2nn(-c3ccccc3)c3ncc(C(=O)c4cc(C)ccc4O)cc23)cc1`, the inhibition at 10 µM in the test on THP-1 [1] came out at 27%; with THP-1 [2] it was 49%; in the test on THP-1 [3] it was 0%.

Consider `Cc1ccc(O)c(C(=O)c2cnc3[nH]c(=O)[nH]c(=O)c3c2)c1`, for which the figures for the inhibition at 10 µM with THP-1 [1], in the test on THP-1 [2] and in the test on THP-1 [3] were 0%, 39% and 6%, respectively.

`CCn1ncc2c(-c3cncc(Br)c3)c(C#N)c(C)nc21`: the values for the IC50 in the test on PBMC and against Phosphodiesterase 4 were 27 nM and greater than 1000 nM, respectively.

For `COC[C@H](O)[C@@H](OC)[C@@H](OC)C1=CC2C(C)=NN(C)C2N=C1` (some centres not stated), the inhibition at 10 µM is 5% in the test on THP-1 [1], 35% in the test with THP-1 [2] and 20% in the test on THP-1 [3]. Further, the inhibition at 30 µM in the test with THP-1 [4] came out at 30%.

In the case of `CCO[C@@H](C1=CC2C(C)=NN(c3ccccc3)C2N=C1)[C@H](O)[C@@H](O)COC` (some centres not stated), the inhibition at 10 µM was found to be 8% with THP-1 [1], 43% in the test on THP-1 [2] and 2% in the test with THP-1 [3].

Turning to `COc1ccc(-c2nn(-c3ccccc3)c3ncc(CCCO)cc23)cc1`, the inhibition at 10 µM in the test with THP-1 [1] is 10%; in the test on THP-1 [2] it was 36%; with THP-1 [3] it was 12%.

As for `CCO[C@@H](C1=CC2C(c3ccc(O)cc3)=NN(c3ccccc3)C2N=C1)[C@H](O)[C@@H](O)CO` (some centres not stated), the inhibition at 10 µM came out at 5% with THP-1 [1], 40% with THP-1 [2] and 0% with THP-1 [3].

Turning to `Cc1nn(-c2ccccc2)c2ncc(CCCO)cc12`, the figures for the inhibition at 10 µM with THP-1 [1], in the test on THP-1 [2] and in the test on THP-1 [3] were 16%, 19% and 8%, respectively.

For `Cc1cc(C)c(O)c(C(=O)c2cnc3c(c2)c(C)nn3-c2ccccc2)c1`, the inhibition at 10 µM was 14% with THP-1 [1], 44% in the test with THP-1 [2] and 0% in the test with THP-1 [3].

Consider `Cc1ccc(O)c(C(=O)c2cnc3c(c2)c(C)nn3C)c1`, for which the results for the inhibition at 10 µM in the test on THP-1 [1], in the test on THP-1 [2] and with THP-1 [3] were 41%, 60% and 0%, respectively.

On to `OCCCc1cnc2nc3ccccc3n2c1`, for which the inhibition at 10 µM with THP-1 [1] stood at 9%; in the test with THP-1 [2] it was 18%; with THP-1 [3], 0%.

Take `Cc1ccc(O)c(C(=O)c2cnc3onc(-c4ccccc4)c3c2)c1`: the inhibition at 10 µM came out at 25% in the test on THP-1 [1], 63% with THP-1 [2] and 0% with THP-1 [3].

As for `Cc1ccc(O)c(C(=O)c2cnc3c(c2)c(C)nn3-c2ccccc2)c1`, the inhibition at 10 µM was determined as 39% in the test on THP-1 [1], 54% in the test on THP-1 [2] and 0% with THP-1 [3].

On to `Cc1nn(-c2ccccc2)c2nc(-c3ccccc3)cc(C(=O)N/N=C/c3ccc(O)cc3)c12`, for which, in the test on Trypanosoma cruzi, half-maximal inhibition (IC50) required 1.9 µg/mL (≈ 4.25 µM).

For `CCO[C@@H](C1=CC2C(C)=NN(c3ccccc3)C2N=C1)[C@H](OC)[C@@H](O)COC` (some centres not stated), the values for the inhibition at 10 µM in the test on THP-1 [1], in the test on THP-1 [2] and in the test with THP-1 [3] were 4%, 44% and 19%, respectively. In addition, in the test with THP-1 [4], the inhibition at 30 µM came to 30%.

On to `CCn1ncc2c(-c3cncc(C)c3)c(/C=C/C(=O)O)cnc21`, for which the half-maximal inhibitory concentration (IC50) (usually the point on the concentration scale where inhibition reaches its midpoint) with PBMC was 15.7 nM; against Phosphodiesterase 4, greater than 1000 nM.

For the compound `CC(=O)OCCCc1cnc2ccnn2c1`, the inhibition at 10 µM in the test with THP-1 [1] amounted to 0%; in the test with THP-1 [2], 66%; with THP-1 [3], 13%.

Turning to `Cc1nn(C)c2ncc(CCCO)cc12`, the inhibition at 10 µM in the test with THP-1 [1] came out at 7%; with THP-1 [2] it was 27%; in the test on THP-1 [3], 6%.

As for `Cc1ccc(-c2cc3ncc(CCCO)cn3n2)cc1`, the figures for the inhibition at 10 µM in the test with THP-1 [1], with THP-1 [2] and in the test with THP-1 [3] were 9%, 0% and 0%, respectively.

As for `CC(=O)OCCCc1cnc2ncnn2c1`, the inhibition at 10 µM in the test on THP-1 [1] was 0%; in the test with THP-1 [2] it was 45%; with THP-1 [3] it was 7%.

`CCn1ncc2cc(CCCOC(C)=O)cnc21`: the inhibition at 10 µM with THP-1 [1] was 13%; in the test on THP-1 [2], 16%; in the test with THP-1 [3], 0%.

Compound `CCNCc1cncc(-c2cnc3c(c2)C(c2nc4cc(F)ccc4[nH]2)N=N3)c1` (configuration not stated) came in with a half-maximal inhibitory concentration (IC50) in test [5] of 0.7 nM.

As to `CCO[C@@H](C1=CC2C(C)=NN(c3ccccc3)C2N=C1)[C@H](O)[C@@H](O)CO` (some centres not stated), the inhibition at 10 µM is 9% with THP-1 [1], 44% with THP-1 [2] and 3% with THP-1 [3].

With `COc1cc(-c2cc(-c3ccc(Cl)c(Cl)c3)nc3[nH]nc(C)c23)cc(OC)c1OC`, the 50% inhibitory concentration (IC50) with Escherichia coli was found to be 22000 nM; with Candida albicans, 18000 nM.

As for `COc1ccc(C(=O)NN2CCOCC2)cc1-c1n[nH]c2nc(Nc3ccc(F)cc3F)ccc12`, the inhibition in vivo (usually how much of the control response was suppressed) at 20 mg/kg in the test with Mus musculus worked out at 97%. In test [6], this compound had an IC50 of 0.7 nM.

Regarding `Cc1nn(C)c2ncc(C(=O)c3cc(F)ccc3O)cc12`, the inhibition at 10 µM with THP-1 [1] was 19%; with THP-1 [2], 34%; in the test on THP-1 [3], 0%.

As for `Cc1ccc(O)c(C(=O)c2cnc3onc(C)c3c2)c1`, the IC50 with THP-1 [7] is greater than 100000 nM; with THP-1 [8], greater than 100000 nM; in the test with THP-1 [9], 160 nM. Also, the inhibition at 10 µM in the test with THP-1 [1] was 16%; in the test on THP-1 [2], 58%; in the test with THP-1 [3], 5%.

Turning to `COC[C@H](O)[C@@H](OC)[C@@H](OC)c1cnc2cc(-c3ccc(C)cc3)nn2c1`, the inhibition at 10 µM worked out at 3% in the test on THP-1 [1], 34% with THP-1 [2] and 18% in the test with THP-1 [3]. Besides, in the test with THP-1 [4], the inhibition at 30 µM amounted to 30%.

In the case of `Cc1ccc(O)c(C(=O)c2cnc3nc4ccccc4n3c2)c1`, the values for the inhibition at 10 µM with THP-1 [1], in the test on THP-1 [2] and with THP-1 [3] were 37%, 32% and 5%, respectively.

As to `CCO[C@@H](C1=CC2C(c3ccc(OC)cc3)=NN(c3ccccc3)C2N=C1)[C@H](OC)[C@@H](O)COC` (some centres not stated), the inhibition at 10 µM in the test with THP-1 [1] worked out at 6%; with THP-1 [2] it was 35%; in the test on THP-1 [3], 15%. The inhibition at 30 µM with THP-1 [4] worked out at 30%.

Turning to `C[C@@H]1C[C@H]2[C@@H]3CCC4=CC(=O)C=C[C@]4(C)[C@@]3(F)[C@@H](O)C[C@]2(C)[C@@]1(O)C(=O)CO` [DEXAMETHASONE], the figures for the inhibition at 1 µM with THP-1 [10], with THP-1 [11] and with THP-1 [12] were 94%, 72% and 0%, respectively. For the same compound, the 50% inhibitory concentration (IC50) with THP-1 [7] was greater than 100000 nM; with THP-1 [8], 50 nM; with THP-1 [9] it was 7 nM.
